Sampled rows, rich in hits. Any-hit rate of the full collection: about 2.3%.
TCR CD3 inh = human TCR-CD3 binding inhibition | TAMRA-labeled TCR probe fluorescence, biochemical | inhibition, % at 9.4 µM | 360,000 compounds, 0.37% hits | AID 651800; in the data active = inhibition above about 19%;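 also: recombinant mutant TCR 2C K166C tagged with TAMRA read by polarization; 0% = receptor in buffer alone and 100% = receptor with positive control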
ABHD4 inh = ABHD4 (mouse) inhibition, primary FP screen. purified mABHD4, FP-Rh probe fluorescence polarization. inhibition, % at 8.92 µM. 370,000 compounds, 0.54% hits. AID 720543;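 active = inhibition exceeding the mean over every tested compound plus 3 SD, cut at about 30% in these data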;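 also: 0% = plate median of compound wells and 100% = S159A mutant with DMSO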
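Assay system: mouse ABHD4 enzyme, wild type / Also added: fluorescent activity-based probe FP-Rh / Doses: single nominal dose of 8.92 µM, 0.89% DMSO final / Timing: 45 min compound pre-incubation plus 60 min probe step, 25 °C / Signal: FP readout, ex 525 nm / em 598 nm / Control set: S159A mutant/DMSO as 100%, compound-well median as 0%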
HTRA1 inh = inhibitors of human serine peptidase HTRA1; Q92743; 340,000 compounds, 0.5% hits; inhibition, % at 5.96 µM; recombinant HTRA1, FP-rhodamine activity-based probe, fluorescence polarization; in the data active = inhibition above about 36%;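 also: 0% = enzyme with DMSO and 100% = wells lacking enzyme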
SIAE inh = blocks human sialic acid acetylesterase | Q9HAT2 | SIAE FP-Rh probe binding, fluorescence polarization | inhibition, % at 9.66 µM | 370,000 compounds, 0.69% hits;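 active = inhibition above a cutoff: mean of compounds within the control limits plus 3 SD of those, cut at about 17% in these data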;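 also: 0% = plate median of compound wells and 100% = probe without SIAE protein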
pPAFAH FP inh = inhibitors of human plasma PAF acetylhydrolase (pPAFAH). Q13093. 330,000 compounds, 1.5% hits. recombinant pPAFAH, FP-rhodamine probe fluorescence polarization. inhibition, % at 3.39 µM;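 active = inhibition above the mean inhibition across the screen plus 3 SD, cut at about 25% in these data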;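 also: inhibitors block binding of the rhodamine activity-based probe so polarization drops; 0% = enzyme with DMSO and 100% = wells lacking pPAFAH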
Target sequence (Q13093 whole entry, looked up): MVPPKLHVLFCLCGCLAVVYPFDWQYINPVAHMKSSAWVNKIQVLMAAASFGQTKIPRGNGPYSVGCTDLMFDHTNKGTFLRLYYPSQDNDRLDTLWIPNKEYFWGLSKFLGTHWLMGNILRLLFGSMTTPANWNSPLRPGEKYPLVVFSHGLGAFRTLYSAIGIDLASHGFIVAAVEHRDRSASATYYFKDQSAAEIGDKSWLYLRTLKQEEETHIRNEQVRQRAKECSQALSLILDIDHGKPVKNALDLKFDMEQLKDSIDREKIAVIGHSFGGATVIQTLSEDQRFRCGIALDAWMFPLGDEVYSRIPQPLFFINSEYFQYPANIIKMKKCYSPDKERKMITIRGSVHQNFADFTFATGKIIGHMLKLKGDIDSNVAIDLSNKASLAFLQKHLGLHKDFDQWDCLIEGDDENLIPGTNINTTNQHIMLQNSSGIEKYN
pPAFAH FP conf = pPAFAH (human) inhibition, confirmed. shares compounds with pPAFAH FP inh. recombinant pPAFAH, FP-Rh probe fluorescence polarization. inhibition, % at 3.39 µM. 2,300 compounds, 72% hits. AID 463230;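 active = mean inhibition of the triplicate above the hit cutoff set for the earlier primary screen, cut at about 25% in these data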;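 also: 0% = enzyme with DMSO and 100% = wells lacking pPAFAH enzyme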
HTRA1 inh conf = confirmation of human HTRA1 inhibitors; 1,600 compounds, 66% hits; AID 540248; recombinant HTRA1, FP-rhodamine activity-based probe, fluorescence polarization; inhibition, % at 5.96 µM; shares compounds with HTRA1 inh;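 active = mean inhibition over three repeats above a set limit taken from the earlier primary screen, cut at about 37% in these data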;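 also: 0% = HTRA1 with DMSO and 100% = wells lacking HTRA1; inhibitors block probe binding so polarization drops and inhibition rises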
* = called active by the depositor; · = not tested or not shown.

SMILES	TCR CD3 inh	ABHD4 inh	HTRA1 inh	SIAE inh	pPAFAH FP inh	pPAFAH FP conf	HTRA1 inh conf
Cn1c(=N)n(CC(=O)c2ccc(F)cc2)c2ccccc21	4	-4	-4	3	3	·	·
CC(=O)OCCNc1cc(SCc2ccco2)c2nonc2c1[N+](=O)[O-]	·	·	13	·	58*	6	·
COc1ccccc1NC(=O)COC(=O)c1ccc([N+](=O)[O-])s1	-3	-1	33	-6	37*	6	·
CC(C)NC(=O)c1ccc2sc([C@@H]3O[C@H](CO)[C@H](O)[C@H](O)[C@H]3O)nc2c1	-4	8	·	-5	·	·	·
CCCCOc1[nH]c2nc(-c3ccco3)n(Cc3ccco3)c(=N)c2c1C#N	8	45*	42*	16	57*	15	-5
CC(C)N=c1scc(-c2ccco2)n1/N=C/c1ccc(O)c(O)c1	-2	36*	67*	-6	64*	69*	58*
Cc1cc(SCC(=O)N/N=C/c2ccc(O)c(O)c2O)c(C)cc1Br	11	50*	62*	35*	57*	75*	67*
CN(C)/C=C/C(=O)/C=C/c1ccc(Cl)cc1Cl	4	6	20	-3	38*	4	·
O=S(=O)(O)c1cccc2c(N=Nc3ccc(O)c4ncccc34)cccc12	·	·	71*	·	92*	91*	75*
O=C(Cc1cnn(-c2ccccc2)c1)c1ccc(O)c(O)c1O	10	24	69*	-15	73*	54*	94*
O=C(O)CC/C(=C\c1cc([N+](=O)[O-])ccc1Cl)c1nc2ccccc2s1	7	-10	-6	-4	11	·	·
C#CCNC(=O)C[C@H]1C(=O)N(CCCOC)C2=CCCC[C@@]21C(=O)OCC	·	6	·	-1	·	·	·
COc1ccc(CCN2C(=O)CC(C(N)=O)SC2=Nc2ccccc2)cc1 (stereo not drawn)	9	4	-3	-6	2	·	·
CC(C)CNC(=O)OCc1cn(Cc2ccccc2)nn1	·	6	·	3	·	·	·
Cc1cccc(NC(=O)CN2C(=O)CCSc3ccccc32)c1C	·	2	·	0	·	·	·
O=C(COC(=O)c1ccc(Br)o1)Nc1ccc(F)cc1[N+](=O)[O-]	-5	5	4	10	12	·	·
CCOc1ccc(-n2c(SCC(=O)Nc3cccc4ccccc34)nnc2-c2ccco2)cc1	·	-12	·	-3	·	·	·
COc1ccc(/C=N\NC(=O)c2cc(O)c(O)c(O)c2)cc1COc1ccc(C(=O)OCC(C)C)cc1	13	7	58*	17	85*	87*	55*
COc1ccc(S(=O)(=O)CC(=O)c2cc3cc(Br)ccc3oc2=O)cc1	-2	19	-16	2	37*	33*	·
CC(C)[C@@H](CO)N(Cc1cn(Cc2ccccc2)nn1)S(=O)(=O)c1ccccc1Br	·	1	·	1	·	·	·
COc1ccc(-c2[nH]ncc2N=Nc2ccccc2)cc1	2	-18	-32	-8	49*	1	·
O=C(O)c1ccc(-n2nc(-c3ccccc3O)nc2-c2ccccc2O)cc1	·	-5	·	0	·	·	·
C[C@H]1CN([C@@H](C)CO)S(=O)(=O)c2ccc(Br)cc2O[C@@H]1CN(C)Cc1ccccc1	8	-4	-31	8	·	·	·
Cc1ccn2cc(CCNS(=O)(=O)c3ccc([N+](=O)[O-])cc3)nc2c1	3	2	6	1	30*	·	·
CCOC(=O)C1CCN(C(=O)C(C)(C)NC(=O)Nc2ccc(N(C)C)cc2)CC1	·	8	·	2	·	·	·
SMILES	TCR CD3 inh	ABHD4 inh	HTRA1 inh	SIAE inh	pPAFAH FP inh	pPAFAH FP conf	HTRA1 inh conf
Cc1nc(N)sc1-c1csc(Nc2ccccn2)n1	-4	20	24	2	·	·	·
Cc1ccc(C(=O)/C=C/N(C)C)o1	-3	2	-2	2	1	·	·
O=C(C1=C(O)C(=O)N(c2nc3ccc(Cl)cc3s2)C1c1ccco1)c1ccco1 (stereo not drawn)	18	28	39*	5	49*	38*	-54
Cc1ccccc1N=Nc1ccc(O)c2ncccc12	5	14	37*	10	41*	36*	65*
COC(=O)N/N=C/c1cn(Cc2ccccc2F)c2ccccc12	7	4	-3	6	12	·	·
Cc1ccc(C2C3CN(C(C)C)CC=C3C(C#N)=C(N)C2(C#N)C#N)cc1 (stereo not drawn)	8	34*	3	1	18	·	·
O=C(NCCC(=O)N(CCc1ccccc1)Cc1ccccc1)c1ccccc1Cl	-2	-7	-9	-8	46*	1	·
COc1ccc(-c2csc(NC(=O)c3ccccc3NS(=O)(=O)c3ccc(C)cc3)n2)cc1	6	-32	-50	1	39*	49*	·
O=C(O)c1ccc2c(c1)[C@@H]1C=CC[C@@H]1[C@H](c1ccccn1)N2	25*	70*	47*	17*	64*	15	22
Nc1cccc2c(O)cc(S(=O)(=O)O)cc12	·	·	31	·	·	·	·
CCCCNc1c2c3c(cccc3n(C)c1=O)C(=O)c1ccccc1-2	·	·	68*	·	43*	48*	70*
COc1ccc2nc3oc(C(=O)N4CCCCC4)cc3cc2c1	1	0	0	-1	11	·	·
COC(=O)CCC(=O)OC1(C)C(=O)C2=CN(Cc3ccc4c(c3)OCO4)C(c3ccc(OC)cc3)=CC2=C(Br)C1=O (stereo not drawn)	·	·	29	·	13	·	·
O=C(Nc1cccc(C(F)(F)F)c1)c1ccc2nc(-c3ccco3)c(-c3ccco3)nc2c1	-7	9	67*	-2	70*	77*	·
CC(C)=CCN1C(=O)[C@]2(OCCC=C[C@H]2C)c2c(Br)cccc21	7	-6	·	2	·	·	·
O=C(O)C1Nc2ccc(Br)cc2C2C=CCC12 (stereo not drawn)	·	·	75*	·	70*	61*	69*
CCCCC(=O)NC(c1cccs1)c1cc(Cl)c2cccnc2c1O (stereo not drawn)	-4	9	55*	14	45*	32*	55*
O=C(NCCc1c[nH]c2ccccc12)OCc1cn(Cc2cccc(Cl)c2)nn1	·	-9	·	1	·	·	·
COc1ccc(OC)c(-c2c3cc(O)c(=O)cc-3oc3cc(O)c(O)cc23)c1	·	·	85*	·	93*	85*	90*
CCc1c(-c2ccc(OC)cc2)ncn1Cc1cccc(-c2ccccc2)c1	-10	16	·	0	·	·	·
CCc1nc2ccc(C(=O)Nc3cc(-c4ccccc4)ccc3OC)cn2c1N(CC)CCN(C)C	-7	20	·	-6	·	·	·

Compound activity deposited in PubChem BioAssay by The Scripps Research Institute Molecular Screening Center.
